Active and inactive are the calls of the source. No cut-off for these calls is given here.

For the first data set, the target named is T1, Neutrophil elastase (Homo sapiens) (UniProt P08246).
T1 sequence (whole entry): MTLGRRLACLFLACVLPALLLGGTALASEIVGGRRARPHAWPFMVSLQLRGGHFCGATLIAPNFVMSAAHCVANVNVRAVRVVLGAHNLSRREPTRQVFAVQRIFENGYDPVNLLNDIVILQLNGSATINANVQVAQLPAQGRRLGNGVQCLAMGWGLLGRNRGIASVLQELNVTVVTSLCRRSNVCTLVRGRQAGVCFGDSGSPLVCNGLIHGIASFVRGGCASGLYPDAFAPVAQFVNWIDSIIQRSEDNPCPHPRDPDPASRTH
Nature of the data set: Inhibition of human neutrophil elastase at 50 uM using N-methylsuccinyl-Ala-Ala-Pro-Val-7-amino-4-methylcoumarin as substrate measured every 30 secs for 10 mins by fluorescence assay. The method in brief:
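HNE (20 mU/mL) in 200 mM Tris-HCl pH 7.5 with 0.01% BSA and 0.05% Tween-20. Compound from 5 mM DMSO stock, 1% DMSO final, tested up to 50 µM. Reaction started with 25 µM final substrate. Fluorescence read at ex 355/em 460 nm, 25 °C. No inhibition at 50 µM is reported as N.A.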
Consider `Cc1cccc(C(=O)n2cc(-c3ccsc3)c3cccnc32)c1`, for which the inhibition result is “inactive”.

On to `N#Cc1cn(CC(=O)Nc2ccccc2)c2ncccc12`, for which the inhibition result is “inactive”.

In the case of `Cc1cccc(C(=O)n2ccc3cccnc32)c1`, the inhibition entry is “inactive”.

`CCOC(=O)c1cn(CC(=O)Nc2ccccc2)c2ncccc12`: the inhibition result was “inactive”. Same read-out and setting: the entry for `Cn1cc(C(=O)Nc2ccccc2)c2cccnc21` is “inactive”.

Tested on in another data set: not listed separately
Nature of the data set: Half life in 0.05 M phosphate buffer of pH 7.3 at 25 degC by spectrophotometric analysis. The format is physicochemical.
By half-life is commonly meant how long it takes for the measured level to halve. Turning to `Cc1ccc(C(=O)n2cc(C#N)c3cccnc32)cc1`, the half-life is 2.6 h. Consider `CCOC(=O)c1cn(C(=O)c2ccc(C)cc2)c2ncccc12`, for which the half-life was 4.3 h.

The compound `Cc1cccc(C(=O)n2cc(C#N)c3cccnc32)c1` gave a half-life of 1.9 h.

`CCCCC(=O)n1cc(C#N)c2cccnc21`: the half-life was 1.9 h. Still for that read-out and setting: the value for `CCOC(=O)c1cn(C(=O)C2CC2)c2ncccc12` was 14.4 h; that for `N#Cc1cn(C(=O)C2CC2)c2ncccc12` was 6.8 h; that for `CCOC(=O)c1cn(C(=O)c2cccc(C)c2)c2ncccc12` was 3.5 h. Same read-out and setting: the value for `Cc1cccc(C(=O)n2cc([N+](=O)[O-])c3cccnc32)c1` was 0.4 h. Take `Cc1cccc(C(=O)n2cc(C(=O)Nc3ccccc3)c3cccnc32)c1`: the half-life is 3.4 h. Against the preceding compound, the half-life is about 8.5-fold higher. Compound `Cc1cccc(C(=O)n2cc(-c3nc(C)no3)c3cccnc32)c1` showed a half-life of 2.4 h.

These data come from ChEMBL document CHEMBL4261628, “1H-pyrrolo[2,3-b]pyridine: A new scaffold for human neutrophil elastase (HNE) inhibitors” (Bioorg Med Chem, 2018).
